According to ChEMBL document CHEMBL2331492, “Synthesis and biological evaluation of new cytotoxic indazolo[4,3-gh]isoquinolinone derivatives” (Bioorg Med Chem Lett, 2013):
Calls of active or inactive are those of the source. The calls are words filed in the database; no cut-off is given here.

Legend:
[1] = Antiproliferative activity against human KB/HeLa cells after 48 hrs; type: functional, cell-based
Outline: (§1)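 Cells seeded in supplier-recommended growth medium at line-adapted densities (linear signal range), grown 24 h at 37 °C/5% CO2, then exposed to compound; highest concentration 3.16 μM. After 45 h, resazurin (0.2 mg/mL in DPBS) added for 3 h; fluorescence at 590 nm read at 48 h. % efficacy vs untreated cells and cell-free blanks; EC50 by nonlinear regression from at least two independent assays.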

[2] = Antiproliferative activity against human RKOp27 cells after 48 hrs; type: functional, cell-based; conditions: RKOp27, 48 h; outline: as §1
SF-268 [3] = test: Antiproliferative activity against human SF268 cells after 48 hrs; type: functional, cell-based; conditions: SF-268, 48 h; outline: as §1
SK-OV-3 [4] = test: Antiproliferative activity against human SKOV3 cells after 48 hrs; type: functional, cell-based; conditions: SK-OV-3, 48 h; outline: as §1
[5] = Antiproliferative activity against human RKOp27IND cells after 48 hrs; type: functional, cell-based; outline: as §1
NCI-H460 [6] = test: Antiproliferative activity against human NCI-H460 cells after 48 hrs; type: functional, cell-based; conditions: NCI-H460, 48 h; outline: as §1
DNA = test: Binding affinity to calf thymus DNA up to 5 mM; type: nucleic-acid assay; conditions: Bos taurus
Outline: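 UV-vis absorbance shift assay. Stocks of up to 5 mM were made in 5% DMSO or methanol. They were diluted in pH 7 phosphate buffer (5 mM NaH2PO4, 5 mM Na2HPO4, 70 mM NaCl) to give a maximum absorbance of about 1–2. Spectra were taken from 230–600 nm with and without 2 mg/ml calf thymus DNA, and peak shifts were compared.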

[7] = Cell cycle arrest in human KB/HeLa cells assessed as accumulation at S phase up to 11 uM after 24 hrs by flow cytometry analysis; type: functional, cell-based
Outline: (§2)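 Exponentially dividing KB/HeLa cells (ATCC CCL17) were exposed at 37 °C to a range of compound concentrations and compared with untreated controls. Cells were prepared with the CycleTEST PLUS kit. DNA content was measured by flow cytometry (FACSCalibur), and phase distribution was derived with cell cycle analysis software.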

SK-OV-3 [8] = test: Antiproliferative activity against human SKOV3 cells at 3.16 uM after 48 hrs; type: functional; conditions: SK-OV-3, 48 h
Outline: (§3)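 Cells were seeded in the supplier-recommended medium and grown 24 h at 37 °C/5% CO2 before compound addition. Resazurin (0.2 mg/mL in DPBS) was added after 45 h, and fluorescence at 590 nm was read at 48 h total. % inhibition at the highest concentration (3.16 μM) was scored against untreated cells and cell-free blanks on each plate. Data came from at least two independent assays.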

SF-268 [9] = test: Antiproliferative activity against human SF268 cells at 3.16 uM after 48 hrs; type: functional; conditions: SF-268, 48 h; outline: as §3
NCI-H460 [10] = test: Antiproliferative activity against human NCI-H460 cells at 3.16 uM after 48 hrs; type: functional; conditions: NCI-H460, 48 h; outline: as §3
[11] = Antiproliferative activity against human RKOp27 cells at 3.16 uM after 48 hrs; type: functional; conditions: RKOp27, 48 h; outline: as §3
[12] = Antiproliferative activity against human KB/HeLa cells at 3.16 uM after 48 hrs; type: functional; outline: as §3
[13] = Antiproliferative activity against human RKOp27IND cells at 3.16 uM after 48 hrs; type: functional; outline: as §3
[14] = Cell cycle arrest in human KB/HeLa cells assessed as accumulation at S phase at < 4 uM after 24 hrs by flow cytometry analysis; type: functional, cell-based; outline: as §2
[15] = Cell cycle arrest in human KB/HeLa cells assessed as accumulation at S phase at < 7 uM after 24 hrs by flow cytometry analysis; type: functional, cell-based; outline: as §2
[16] = Cell cycle arrest in human KB/HeLa cells assessed as accumulation at S phase at < 6 uM after 24 hrs by flow cytometry analysis; type: functional, cell-based; outline: as §2

Compound | EC50 [1] [nM] | EC50 [2] [nM] | EC50 (SF-268 [3]) [nM] | EC50 (SK-OV-3 [4]) [nM] | EC50 [5] [nM] | EC50 (NCI-H460 [6]) [nM] | Activity (DNA) | other results
CN(C)CCn1nc2c3c(c(NCCC#CCCO)ccc31)C(=O)c1ccncc1-2 | 1390 | 1630 | 3450 | 1210 | 3230 | 680 | Active | 
CN(C)CCn1nc2c3c(c(NCCc4cccs4)ccc31)C(=O)c1ccncc1-2 |  | 3120 |  | 3220 | 4840 | 1470 |  | 
CN(C)CCn1nc2c3c(c(NCCc4c[nH]c5ccccc45)ccc31)C(=O)c1ccncc1-2 |  | 1330 |  | 1520 | 1510 | 1320 | inactive | 
CN(C)CCn1nc2c3c(c(NCCC#CCCN4CC4)ccc31)C(=O)c1ccncc1-2 | 140 | 70 | 240 | 310 | 350 | 60 | Active | Activity [7]: inactive
CN(C)CCn1nc2c3c(c(NCCCCCCOS(C)(=O)=O)ccc31)C(=O)c1ccncc1-2 | 1670 | 510 | 1370 | 3610 | 1930 | 820 |  | 
CN(C)CCSCCNc1ccc2c3c(nn2CCN(C)C)-c2cnccc2C(=O)c13 | 750 | 920 | 2370 | 700 | 1790 | 310 |  | 
CN(C)CCn1nc2c3c(c(NCCc4ccccn4)ccc31)C(=O)c1ccncc1-2 |  | 2680 |  | 1410 | 3770 | 990 |  | 
CN(C)CCn1nc2c3c(c(NCCCCN4CC4)ccc31)C(=O)c1ccncc1-2 | 80 | 1000 | 420 | 530 | 1020 | 70 | Active | 
c1ccc2nc3ccccc3cc2c1 |  |  |  |  |  |  | Active | 
CN(C)CCn1nc2c3c(c(NCCCCc4ccc(N(CCCl)CCCl)cc4)ccc31)C(=O)c1ccncc1-2 | 2470 | 1190 | 4170 |  | 1630 | 3760 |  | inhibition at 3.16 µM (SK-OV-3 [8]): < 30%
CSCCCNc1ccc2c3c(nn2CCN(C)C)-c2cnccc2C(=O)c13 |  | 2940 |  | 1360 | 4760 | 680 |  | 
O=C1c2c(O)ccc(O)c2C(=O)c2c(NCCNCCO)ccc(NCCNCCO)c21 [MITOXANTRONE] | 360 | 90 | 320 | 120 | 760 | 120 | Active | 
CN(C)CCn1nc2c3c(c(NCCOS(C)(=O)=O)ccc31)C(=O)c1ccncc1-2 | 150 | 170 | 390 | 550 | 1830 | 250 |  | 
CN(C)CCn1nc2c3c(c(NCCN4CC4)ccc31)C(=O)c1ccncc1-2 | 70 | 80 | 690 | 390 | 1050 | 80 |  | 
CN(C)CCn1nc2c3c(c(NCCc4c[nH]cn4)ccc31)C(=O)c1ccncc1-2 |  | 1330 |  | 1650 | 4810 | 3020 |  | 
CN(C)CCn1nc2c3c(c(NCCCCCCc4ccc(N(CCCl)CCCl)cc4)ccc31)C(=O)c1ccncc1-2 |  |  |  |  |  |  |  | inhibition at 3.16 µM (SF-268 [9]): < 30%; inhibition at 3.16 µM (NCI-H460 [10]): < 30%; inhibition at 3.16 µM (SK-OV-3 [8]): < 30%; inhibition at 3.16 µM [11]: < 30%; inhibition at 3.16 µM [12]: < 30%; inhibition at 3.16 µM [13]: < 30%
CN(C)CCn1nc2c3c(c(N(C)C)ccc31)C(=O)c1ccncc1-2 | 2190 | 2630 | 1340 | 2080 | 3060 | 770 | Active | 
CN(C)CCn1nc2c3c(c(NCC/C=C\CCOS(C)(=O)=O)ccc31)C(=O)c1ccncc1-2 | 750 | 630 | 3070 | 5380 | 2610 | 2180 |  | 
CN(C)CCn1nc2c3c(c(NCCC#CCCOS(C)(=O)=O)ccc31)C(=O)c1ccncc1-2 | 390 | 470 | 750 | 730 | 980 | 411 |  | 
CN(C)CCn1nc2c3c(c(NCCCCCCN4CC4)ccc31)C(=O)c1ccncc1-2 | 340 | 130 | 760 | 770 | 1280 | 200 | Active | Activity [14]: Active
CN(C)CCn1nc2c3c(c(NCCCCOS(C)(=O)=O)ccc31)C(=O)c1ccncc1-2 | 3170 | 1180 |  |  |  | 1070 |  | inhibition at 3.16 µM (SF-268 [9]): < 30%; inhibition at 3.16 µM (SK-OV-3 [8]): < 30%; inhibition at 3.16 µM [13]: < 30%
CN(C)CCn1nc2c3c(c(NCCSCCO)ccc31)C(=O)c1ccncc1-2 | 960 | 550 | 660 | 400 | 1060 | 150 | Active | 
CN(C)CCn1nc2c3c(c(NCCC4CCCN4C)ccc31)C(=O)c1ccncc1-2 (stereo unspecified) |  | 370 |  | 360 | 460 | 160 | Active | 
CN(C)CCn1nc2c3c(c(NCC/C=C/CCN4CC4)ccc31)C(=O)c1ccncc1-2 | 1220 | 720 | 2990 | 3220 | 2780 | 690 |  | Activity [15]: Active
CN(C)CCn1nc2c3c(c(NCC/C=C\CCN4CC4)ccc31)C(=O)c1ccncc1-2 | 430 | 290 | 1710 | 1770 | 1200 | 590 |  | Activity [16]: Active
